{"source": "ChEMBL document CHEMBL1122018", "about": "“Synthesis and orexigenic activity of some 1-methyl-4-piperidylidene-Substituted pyrrolo[2,1-g][3] benzazepine and dibenzocycloheptene derivatives” (1982)", "format_in_all_cases": "functional", "key": {"[1]": {"test_system": "Felis catus", "experiment": "Average food consumed at the dose of 0.25 mg/kg (po) using 10 cats per dose level at 60 min (control day/ test day); 25/109", "how_it_was_run": "(§1)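 Cats given test compound suspended in 1% methylcellulose, or 1% methylcellulose placebo, by gavage 30 min before a preweighed test meal. Food was offered in surplus for 3 h, and intake was found by reweighing at 30, 60 and 180 min. Ten cats per dose, each dosed no more than once weekly. Test-day intake was compared with the preceding control day by two-tailed paired t test (p < 0.05); values are mean ± SD.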"}, "[2]": {"test_system": "Felis catus", "experiment": "Average food consumed at the dose of 0.25 mg/kg (po) using 10 cats per dose level at 30 min (control day/ test day); 17/76"}, "[3]": {"test_system": "Felis catus", "experiment": "Average food consumed at the dose of 0.50 mg/kg (po) using 10 cats per dose level at 60 min (control day/ test day); 19/96", "details": "dose 0.5 mg/kg", "how_it_was_run": "as §1"}, "[4]": {"test_system": "Felis catus", "experiment": "Average food consumed at the dose of 0.50 mg/kg (po) using 10 cats per dose level at 60 min (control day/ test day); 33/124", "details": "dose 0.5 mg/kg", "how_it_was_run": "as §1"}, "[5]": {"test_system": "Felis catus", "experiment": "Average food consumed at the dose of 0.25 mg/kg (po) using 10 cats per dose level at 60 min (control day/ test day); 31/66", "how_it_was_run": "as §1"}, "[6]": {"test_system": "Felis catus", "experiment": "Average food consumed at the dose of 0.50 mg/kg (po) using 10 cats per dose level at 180 min (control day/ test day); 34/273", "details": "dose 0.5 mg/kg", "how_it_was_run": "as §1"}, "[7]": {"test_system": "Felis catus", "experiment": "Average food consumed at the dose of 0.25 mg/kg (po) using 10 cats per dose level at 180 min (control day/ test day); 25/236"}, "[8]": {"test_system": "Felis catus", "experiment": "Average food consumed at the dose of 0.063 mg/kg (po) using 10 cats per dose level at 180 min (control day/ test day); 17/166"}, "[9]": {"test_system": "Felis catus", "experiment": "Average food consumed at the dose of 0.031 mg/kg (po) using 10 cats per dose level at 180 min (control day/ test day); 27/159"}, "[10]": {"test_system": "Felis catus", "experiment": "Average food consumed at the dose of 0.50 mg/kg (po) using 10 cats per dose level at 60 min (control day/ test day); 34/203", "details": "dose 0.5 mg/kg", "how_it_was_run": "as §1"}, "[11]": {"test_system": "Felis catus", "experiment": "Average food consumed at the dose of 0.063 mg/kg (po) using 10 cats per dose level at 30 min (control day/ test day); 17/57"}, "[12]": {"test_system": "Felis catus", "experiment": "Average food consumed at the dose of 0.031 mg/kg (po) using 10 cats per dose level at 30 min (control day/ test day); 20/55"}, "[13]": {"test_system": "Felis catus", "experiment": "Average food consumed at the dose of 0.063 mg/kg (po) using 10 cats per dose level at 60 min (control day/ test day); 18/98"}, "[14]": {"test_system": "Felis catus", "experiment": "Average food consumed at the dose of 0.50 mg/kg (po) using 10 cats per dose level at 30 min (control day/ test day); 30/147", "details": "dose 0.5 mg/kg", "how_it_was_run": "as §1"}, "[15]": {"test_system": "Felis catus", "experiment": "Average food consumed at the dose of 0.031 mg/kg (po) using 10 cats per dose level at 60 min (control day/ test day); 17/79"}, "[16]": {"test_system": "Felis catus", "experiment": "Average food consumed at the dose of 0.25 mg/kg (po) using 10 cats per dose level at 30 min (control day/ test day); 32/66", "how_it_was_run": "as §1"}, "[17]": {"test_system": "Felis catus", "experiment": "Average food consumed at the dose of 0.50 mg/kg (po) using 10 cats per dose level at 180 min (control day/ test day); 36/188", "details": "dose 0.5 mg/kg", "how_it_was_run": "as §1"}, "[18]": {"test_system": "Felis catus", "experiment": "Average food consumed at the dose of 0.25 mg/kg (po) using 10 cats per dose level at 30 min (control day/ test day); 24/129"}, "[19]": {"test_system": "Felis catus", "experiment": "Average food consumed at the dose of 0.50 mg/kg (po) using 10 cats per dose level at 30 min (control day/ test day); 13/68", "details": "dose 0.5 mg/kg", "how_it_was_run": "as §1"}, "[20]": {"test_system": "Felis catus", "experiment": "Average food consumed at the dose of 0.50 mg/kg (po) using 10 cats per dose level at 180 min (control day/ test day); 16/141", "details": "dose 0.5 mg/kg", "how_it_was_run": "as §1"}, "[21]": {"test_system": "Felis catus", "experiment": "Average food consumed at the dose of 0.25 mg/kg (po) using 10 cats per dose level at 180 min (control day/ test day); 30/169"}, "[22]": {"test_system": "Felis catus", "experiment": "Average food consumed at the dose of 0.50 mg/kg (po) using 10 cats per dose level at 30 min (control day/ test day); 35/108", "details": "dose 0.5 mg/kg", "how_it_was_run": "as §1"}, "[23]": {"test_system": "Felis catus", "experiment": "Average food consumed at the dose of 0.25 mg/kg (po) using 10 cats per dose level at 180 min (control day/ test day); 41/138"}, "[24]": {"test_system": "Felis catus", "experiment": "Average food consumed at the dose of 0.25 mg/kg (po) using 10 cats per dose level at 60 min (control day/ test day); 31/179", "how_it_was_run": "as §1"}}, "data": [{"smiles": "CN1CCC(=C2c3ccccc3C=Cc3ccc(C(=O)O)cc32)CC1", "values": [{"measurement": "Average consumed", "setting": "[1]", "result": 90, "unit": "g"}, {"measurement": "Average consumed", "setting": "[2]", "result": 62, "unit": "g"}, {"measurement": "Average consumed", "setting": "[3]", "result": 94, "unit": "g"}, {"measurement": "Average consumed", "setting": "[4]", "result": 102, "unit": "g"}, {"measurement": "Average consumed", "setting": "[5]", "result": 86, "unit": "g"}, {"measurement": "Average consumed", "setting": "[6]", "result": 219, "unit": "g"}, {"measurement": "Average consumed", "setting": "[7]", "result": 191, "unit": "g"}, {"measurement": "Average consumed", "setting": "[8]", "result": 159, "unit": "g"}, {"measurement": "Average consumed", "setting": "[9]", "result": 157, "unit": "g"}, {"measurement": "Average consumed", "setting": "[10]", "result": 160, "unit": "g"}, {"measurement": "Average consumed", "setting": "[11]", "result": 68, "unit": "g"}, {"measurement": "Average consumed", "setting": "[12]", "result": 68, "unit": "g"}, {"measurement": "Average consumed", "setting": "[13]", "result": 94, "unit": "g"}, {"measurement": "Average consumed", "setting": "[14]", "result": 116, "unit": "g"}, {"measurement": "Average consumed", "setting": "[15]", "result": 95, "unit": "g"}, {"measurement": "Average consumed", "setting": "[16]", "result": 68, "unit": "g"}, {"measurement": "Average consumed", "setting": "[17]", "result": 149, "unit": "g"}, {"measurement": "Average consumed", "setting": "[18]", "result": 108, "unit": "g"}, {"measurement": "Average consumed", "setting": "[19]", "result": 71, "unit": "g"}, {"measurement": "Average consumed", "setting": "[20]", "result": 125, "unit": "g"}, {"measurement": "Average consumed", "setting": "[21]", "result": 133, "unit": "g"}, {"measurement": "Average consumed", "setting": "[22]", "result": 72, "unit": "g"}, {"measurement": "Average consumed", "setting": "[23]", "result": 137, "unit": "g"}, {"measurement": "Average consumed", "setting": "[24]", "result": 147, "unit": "g"}]}]}
